{"source": "ChEMBL document CHEMBL1135475", "about": "“One-pot synthesis of benzo[b]furan and indole inhibitors of tubulin polymerization” (J Med Chem, 2002)", "key": {"Tubulin (Bos taurus)": {"molecular_target": "Tubulin (Bos taurus) (UniProt Q6B856+Q862L2+Q862F3)", "assay": "Percent inhibition of 5 uM of [3H]colchicine binding to 1 uM of tubulin by 5 uM of compound after a 10 minute incubation at 37 degrees C", "type": "protein assay", "summary_of_the_method": "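Tubulin purified to electrophoretic homogeneity from bovine brain, used at 1.0 µM with [3H]colchicine and inhibitor both at 5.0 µM. […] At least two independent experiments per compound.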"}, "Tubulin": {"molecular_target": "Tubulin (Bos taurus, UniProt Q6B856+Q862L2+Q862F3)", "assay": "Inhibition of tubulin (10 uM) polymerization, after a 20 min incubation at 30 degrees Centigrade", "type": "functional"}}, "data": [{"smiles": "COc1ccc2c(C(=O)c3cc(OC)c(OC)c(OC)c3)c(-c3ccc(OC)c(O)c3)sc2c1", "values": [{"measurement": "inhibition", "setting": "Tubulin (Bos taurus)", "value": 21, "unit": "%"}]}, {"smiles": "COc1ccc(-c2oc3cc(OC)ccc3c2C(=O)c2cc(OC)c(OC)c(OC)c2)cc1", "values": [{"measurement": "inhibition", "setting": "Tubulin (Bos taurus)", "value": 77, "unit": "%"}]}, {"smiles": "COc1ccc(-c2oc3cc(OC)ccc3c2-c2cc(OC)c(OC)c(OC)c2)cc1", "values": [{"measurement": "IC50", "setting": "Tubulin", "value": "> 40", "unit": "µM"}]}]}
